This note sets out measurements from ChEMBL document CHEMBL4261550, “Triazolopyrimidines identified as reversible myeloperoxidase inhibitors” (Medchemcomm, 2017).

Data set [1] is described as follows: Redox activity assessed as conversion of resazurin reagent to resorufin at 10 uM after 30 mins by fluorescence assay relative to control. It counts as physicochemical. To be noted: 0.5 h. In a few lines:
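Redox counterscreen: compound 10 μM final incubated with 5 μM resazurin reagent (final) 30 min; fluorescence intensity read; normalized to a reactive styrylpyrimidotriazinedione standard at 10 μM as 100%.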
In general terms: Alamar Blue is a resazurin reagent that responds to reducing activity.

The target of another data set is T1, Eosinophil peroxidase (Homo sapiens, UniProt P11678).
T1 sequence (P11678 whole entry): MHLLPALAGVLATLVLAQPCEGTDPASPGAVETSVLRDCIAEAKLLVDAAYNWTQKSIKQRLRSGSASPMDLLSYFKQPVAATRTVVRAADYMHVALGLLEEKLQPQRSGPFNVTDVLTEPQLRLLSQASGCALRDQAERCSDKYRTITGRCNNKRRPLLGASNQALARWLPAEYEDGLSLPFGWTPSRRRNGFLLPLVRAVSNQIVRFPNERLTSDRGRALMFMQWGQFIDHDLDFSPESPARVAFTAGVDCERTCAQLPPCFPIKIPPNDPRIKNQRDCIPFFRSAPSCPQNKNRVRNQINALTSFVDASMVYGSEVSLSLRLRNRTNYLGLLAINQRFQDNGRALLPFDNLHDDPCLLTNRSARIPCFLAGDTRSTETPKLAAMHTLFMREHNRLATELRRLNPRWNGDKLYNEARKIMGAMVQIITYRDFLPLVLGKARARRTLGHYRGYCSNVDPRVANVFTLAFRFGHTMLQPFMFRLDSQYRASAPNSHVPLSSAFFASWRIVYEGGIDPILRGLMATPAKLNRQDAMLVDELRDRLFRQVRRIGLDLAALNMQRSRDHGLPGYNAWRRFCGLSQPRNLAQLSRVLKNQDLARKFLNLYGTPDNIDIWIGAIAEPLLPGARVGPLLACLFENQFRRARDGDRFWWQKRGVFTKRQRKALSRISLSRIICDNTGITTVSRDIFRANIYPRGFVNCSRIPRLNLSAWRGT
Put plainly: Inhibition of eosinophil peroxidase (unknown origin)assessed as reduction in H2O2-catalyzed 3-bromo tyrosine formation using tyrosine and potassium bromide preincubated for 10 mins followed by tyrosine/potassium bromide/H2O2 addition and measured after 15 mins by RP-UPLC analysis. In a few lines: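 Commercial EPX, purity ≥98%, 0.6 μM, in 100 mM KPi pH 7.4, preincubated with inhibitor 10 min at rt; then 400 μM tyrosine/1200 μM KBr mix, followed by 20 μM H2O2 (added solutions); 3-bromotyrosine quantified by reversed-phase LC, column 60 °C, MeOH/TFA gradient.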

The target of a further data set is T2, Thyroid peroxidase (Homo sapiens, UniProt P07202).
T2 sequence (P07202 whole entry): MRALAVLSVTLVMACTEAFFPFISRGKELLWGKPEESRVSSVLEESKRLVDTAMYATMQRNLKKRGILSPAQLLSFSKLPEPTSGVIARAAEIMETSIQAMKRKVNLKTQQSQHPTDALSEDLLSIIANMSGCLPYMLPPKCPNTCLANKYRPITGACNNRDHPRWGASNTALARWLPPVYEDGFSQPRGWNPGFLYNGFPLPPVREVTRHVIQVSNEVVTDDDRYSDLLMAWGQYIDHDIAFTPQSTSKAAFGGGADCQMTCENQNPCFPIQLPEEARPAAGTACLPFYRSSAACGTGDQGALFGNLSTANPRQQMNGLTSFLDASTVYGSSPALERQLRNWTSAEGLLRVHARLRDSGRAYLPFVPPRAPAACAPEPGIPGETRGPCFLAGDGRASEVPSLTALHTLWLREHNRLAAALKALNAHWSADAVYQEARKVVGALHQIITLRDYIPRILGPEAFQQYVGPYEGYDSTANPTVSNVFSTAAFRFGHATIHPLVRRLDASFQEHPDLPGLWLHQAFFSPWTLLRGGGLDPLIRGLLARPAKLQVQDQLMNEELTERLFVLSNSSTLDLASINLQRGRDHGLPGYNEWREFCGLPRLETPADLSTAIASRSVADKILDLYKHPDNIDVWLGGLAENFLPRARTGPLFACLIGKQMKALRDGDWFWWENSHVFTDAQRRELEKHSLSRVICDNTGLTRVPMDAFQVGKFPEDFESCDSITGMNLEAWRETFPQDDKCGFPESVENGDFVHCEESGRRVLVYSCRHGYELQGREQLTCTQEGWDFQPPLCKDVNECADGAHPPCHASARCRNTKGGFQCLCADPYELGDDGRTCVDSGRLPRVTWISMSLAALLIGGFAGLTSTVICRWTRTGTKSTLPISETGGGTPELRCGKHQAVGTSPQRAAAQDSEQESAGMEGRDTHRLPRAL
Nature of the data set: Inhibition of recombinant human C-terminal His6-tagged TPO (15 to 839 residues) expressed in baculovirus infected insect cells assessed as reduction in H2O2-catalyzed 3,5-iodo tyrosine formation using 3-iodotyrosine and potassium iodide preincubated for 10 mins followed by 3,5-iodo tyrosine/potassium iodide/H2O2 addition and measured after 15 mins. In a few lines:
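TPO residues 15–839 with C-terminal His6, baculovirus/T. ni expressed, purified by Ni affinity, anion exchange and size exclusion; 4.0 nM in 100 mM KPi pH 7.4, 10 min rt preincubation with inhibitor; then 400 μM KI/240 μM 3-iodotyrosine mix and 20 μM H2O2 (added solutions); 3,5-iodotyrosine formation monitored.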

Another data set deals with MPO, mouse (Mus musculus, UniProt P11247). Put plainly: Inhibition of mouse C-terminal His10 tagged MPO (Met16 to Thr718 residues) assessed as reduction in enzyme-mediated chlorination by measuring reduction in HOCl formation preincubated for 10 mins followed by H2O2/NaCl addition and measured at 30 secs time interval for 5 mins by APF dye based fluorescence assay.
The subject of a further data set is Mus musculus. Put plainly: In vivo inhibition of MPO in PMA-stimulated C57BL6 mouse neutrophil degranulation model assessed as reduction in HOCl production at 30 mg/kg, po pretreated for 20 mins followed by PMA stimulation and measured after 2 mins by luminol chemiluminescence assay relative to control. It counts as functional. Put shortly:
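C57Bl6 mice dosed orally 30 mpk or vehicle 20 min before retro-orbital PMA 0.62 mg/kg; blood drawn 2 min after PMA and held on ice; 100 μL blood mixed with luminol, chemiluminescence read kinetically 25 min at 37 °C, HOCl production rate calculated.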

A short description of data set [2]: Ratio of plasma concentration in PMA-stimulated C57BL6 mouse neutrophil degranulation model at 100 mg/kg, po after 20 mins to in vitro IC50 for MPO in PMA-stimulated human neutrophils. It counts as ADME, organism-based. The settings on record: in vivo.

MPO, mouse, sequence (P11247 whole entry, looked up): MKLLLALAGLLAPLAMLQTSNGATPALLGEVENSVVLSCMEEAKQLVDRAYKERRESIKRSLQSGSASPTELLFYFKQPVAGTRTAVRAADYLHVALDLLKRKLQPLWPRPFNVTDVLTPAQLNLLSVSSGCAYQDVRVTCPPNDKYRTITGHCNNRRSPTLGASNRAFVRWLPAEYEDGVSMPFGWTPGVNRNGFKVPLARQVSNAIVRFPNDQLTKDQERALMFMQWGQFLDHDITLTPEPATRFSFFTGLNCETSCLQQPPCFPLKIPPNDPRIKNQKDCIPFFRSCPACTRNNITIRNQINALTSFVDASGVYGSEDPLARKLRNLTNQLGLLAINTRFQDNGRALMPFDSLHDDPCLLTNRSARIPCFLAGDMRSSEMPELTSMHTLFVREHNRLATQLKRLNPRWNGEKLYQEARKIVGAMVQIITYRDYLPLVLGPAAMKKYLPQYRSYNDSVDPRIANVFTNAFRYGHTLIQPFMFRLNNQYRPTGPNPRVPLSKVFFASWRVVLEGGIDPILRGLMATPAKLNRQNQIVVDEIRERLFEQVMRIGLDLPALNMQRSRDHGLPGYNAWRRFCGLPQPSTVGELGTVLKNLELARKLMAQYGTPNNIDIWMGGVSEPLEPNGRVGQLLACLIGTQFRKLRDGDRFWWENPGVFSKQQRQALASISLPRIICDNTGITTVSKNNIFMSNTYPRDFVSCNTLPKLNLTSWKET

As to `Nc1ccc(Oc2cc(Cl)c(Cl)cc2Cl)cn1`, the Activity result in data set [1] is on record as “Not Active”. Also, the half-inhibitory concentration (IC50) (usually the concentration that inhibits the measured activity by half) on Eosinophil peroxidase was 0.16 µM; at Thyroid peroxidase, 6 µM; at MPO, mouse it was 0.23 µM.
As for `Nc1nc(OCc2ccccc2)c2[nH]nnc2n1`, the inhibition in vivo – broadly, the change of the read-out against control, counted positive when it falls – at 30 mg/kg with Mus musculus stood at 50%. The Activity result in data set [1] was “Not Active”. In addition, the half-maximal inhibitory concentration (IC50) at Eosinophil peroxidase is 0.015 µM; at Thyroid peroxidase, greater than 30 µM; at MPO, mouse it was 0.081 µM. In addition, the Ratio in data set [2] is 92.
